System: Pseudomonas
Experiment: Minimum inhibitory concentration against Pseudomonas species.
Format: functional
Summary of the method: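 MIC in µg/mL, determined by the 2-fold serial agar dilution method. These readings were excluded from the geometric-mean MIC used for the QSAR analysis.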

Row | MIC | SMILES
1 | > 128 µg/mL | CO/N=C(\C(=O)N[C@H]1CN2CC(c3ccncc3)=C(C(=O)O)N2C1=O)c1csc(N)n1
2 | > 128 µg/mL | CO/N=C(\C(=O)N[C@H]1CN2CC(S(=O)(=O)c3ccccc3)=C(C(=O)O)N2C1=O)c1csc(N)n1
3 | > 128 µg/mL | CO/N=C(\C(=O)N[C@H]1CN2CC(S(=O)(=O)CCNC(C)=O)=C(C(=O)O)N2C1=O)c1csc(N)n1
4 | > 128 µg/mL | CO/N=C(\C(=O)N[C@H]1CN2CC(S(=O)(=O)c3c(C)noc3C)=C(C(=O)O)N2C1=O)c1csc(N)n1
5 | > 128 µg/mL | CO/N=C(\C(=O)N[C@H]1CN2CC(COC(C)=O)=C(C(=O)O)N2C1=O)c1csc(N)n1
6 | > 128 µg/mL | CO/N=C(\C(=O)N[C@H]1CN2CC(C(=O)C(F)(F)F)=C(C(=O)O)N2C1=O)c1csc(N)n1
7 | > 128 µg/mL | CO/N=C(\C(=O)N[C@H]1CN2CC(C(=O)CF)=C(C(=O)O)N2C1=O)c1csc(N)n1
8 | > 128 µg/mL | CO/N=C(\C(=O)N[C@H]1CN2CC(Sc3nnnn3C)=C(C(=O)O)N2C1=O)c1csc(N)n1
9 | > 128 µg/mL | CO/N=C(\C(=O)N[C@H]1CN2CC(/C=N/OCCc3ccccc3)=C(C(=O)O)N2C1=O)c1csc(N)n1
10 | > 128 µg/mL | CO/N=C(\C(=O)N[C@H]1CN2CC(c3ccccc3)=C(C(=O)O)N2C1=O)c1csc(N)n1
11 | > 128 µg/mL | CO/N=C(\C(=O)N[C@H]1CN2CC(S(=O)(=O)N(C)C)=C(C(=O)O)N2C1=O)c1csc(N)n1
12 | > 128 µg/mL | CO/N=C(\C(=O)N[C@H]1CN2CC(C(=O)OC)=C(C(=O)O)N2C1=O)c1csc(N)n1
13 | > 128 µg/mL | CO/N=C(\C(=O)N[C@H]1CN2CC(/C=N/OC)=C(C(=O)O)N2C1=O)c1csc(N)n1
14 | > 128 µg/mL | CO/N=C(\C(=O)N[C@H]1CN2CC=C(C(=O)O)N2C1=O)c1csc(N)n1
15 | > 128 µg/mL | CO/N=C(\C(=O)N[C@H]1CN2CC(C(F)(F)F)=C(C(=O)O)N2C1=O)c1csc(N)n1
16 | > 128 µg/mL | CO/N=C(\C(=O)N[C@H]1CN2CC(Sc3nnc(C)s3)=C(C(=O)O)N2C1=O)c1csc(N)n1
17 | > 128 µg/mL | C=CCO/N=C/C1=C(C(=O)O)N2C(=O)[C@@H](NC(=O)/C(=N\OC)c3csc(N)n3)CN2C1

Row | MIC | SMILES
18 | > 128 µg/mL | CO/N=C(\C(=O)N[C@H]1CN2CC(C(=O)c3ccccc3)=C(C(=O)O)N2C1=O)c1csc(N)n1
19 | > 128 µg/mL | C=CC1=C(C(=O)O)N2C(=O)[C@@H](NC(=O)/C(=N\OC)c3csc(N)n3)CN2C1
20 | > 128 µg/mL | CO/N=C(\C(=O)N[C@H]1CN2CC(c3cccs3)=C(C(=O)O)N2C1=O)c1csc(N)n1
21 | > 128 µg/mL | CNC(=O)C1=C(C(=O)O)N2C(=O)[C@@H](NC(=O)/C(=N\OC)c3csc(N)n3)CN2C1
22 | > 128 µg/mL | CO/N=C(\C(=O)N[C@H]1CN2CC(c3ccccn3)=C(C(=O)O)N2C1=O)c1csc(N)n1
23 | > 128 µg/mL | CCS(=O)(=O)C1=C(C(=O)O)N2C(=O)[C@@H](NC(=O)/C(=N\OC)c3csc(N)n3)CN2C1
24 | > 128 µg/mL | CO/N=C(\C(=O)N[C@H]1CN2CC(SC)=C(C(=O)O)N2C1=O)c1csc(N)n1
25 | > 128 µg/mL | CO/N=C(\C(=O)N[C@H]1CN2CC(C(=O)O)=C(C(=O)O)N2C1=O)c1csc(N)n1
26 | > 128 µg/mL | CO/N=C(\C(=O)N[C@H]1CN2CC(C(C)=O)=C(C(=O)O)N2C1=O)c1csc(N)n1
27 | > 128 µg/mL | CO/N=C(\C(=O)N[C@H]1CN2CC(C#N)=C(C(=O)O)N2C1=O)c1csc(N)n1
28 | > 128 µg/mL | CO/N=C(\C(=O)N[C@H]1CN2CC(C(=O)Nc3ccccc3)=C(C(=O)O)N2C1=O)c1csc(N)n1
29 | > 128 µg/mL | CCCOC(=O)C1=C(C(=O)O)N2C(=O)[C@@H](NC(=O)/C(=N\OC)c3csc(N)n3)CN2C1
30 | > 128 µg/mL | CCC(=O)C1=C(C(=O)O)N2C(=O)[C@@H](NC(=O)/C(=N\OC)c3csc(N)n3)CN2C1
31 | > 128 µg/mL | CO/N=C(\C(=O)N[C@H]1CN2CC(NC(=O)OC)=C(C(=O)O)N2C1=O)c1csc(N)n1
32 | > 128 µg/mL | CO/N=C(\C(=O)N[C@H]1CN2CC(C(=O)OCc3ccccc3)=C(C(=O)O)N2C1=O)c1csc(N)n1
33 | > 128 µg/mL | CO/N=C(\C(=O)NC1CN2CC(S(C)(=O)=O)=C(C(=O)O)N2C1=O)c1csc(N)n1 (stereo unspecified)
34 | > 128 µg/mL | CCOC(=O)C1=C(C(=O)O)N2C(=O)[C@@H](NC(=O)/C(=N\OC)c3csc(N)n3)CN2C1

Row | SMILES | MIC
35 | CCOP(=O)(OCC)C1=C(C(=O)O)N2C(=O)[C@@H](NC(=O)/C(=N\OC)c3csc(N)n3)CN2C1 | > 128 µg/mL
36 | CO/N=C(\C(=O)N[C@H]1CN2CC(P(=O)(OC)OC)=C(C(=O)O)N2C1=O)c1csc(N)n1 | > 128 µg/mL
